In ChEMBL document CHEMBL4196013, “Ridaifen-F conjugated with cell-penetrating peptides inhibits intracellular proteasome activities and induces drug-resistant cell death” (Eur J Med Chem, 2018) one finds IC50, CC50 and Activity data, which are given here for 15 compounds.

A word on the IC50: it is the concentration that gives 50% inhibition. In general, CC50 refers to the concentration at which the toxic effect on the cells reaches its halfway point.

For assay [1], the target named is T1, Proteasome Macropain subunit MB1 (Homo sapiens, UniProt P28074).
T1 sequence (P28074 whole entry): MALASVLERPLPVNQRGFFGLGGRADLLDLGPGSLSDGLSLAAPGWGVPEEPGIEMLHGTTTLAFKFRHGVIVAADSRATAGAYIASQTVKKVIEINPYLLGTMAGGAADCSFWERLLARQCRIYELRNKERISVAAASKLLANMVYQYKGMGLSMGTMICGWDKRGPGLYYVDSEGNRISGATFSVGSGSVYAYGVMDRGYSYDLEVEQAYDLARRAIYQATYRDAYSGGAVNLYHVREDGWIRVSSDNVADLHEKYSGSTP
Nature of the assay: Inhibition of chymotrypsin-like activity of human 26S proteasome using Suc-LLVY-MCA as substrate measured for 1 hr by fluorescence assay. A digest of the protocol:
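Purified 26S proteasome with 50 µM fluorogenic substrate in 50 mM HEPES pH 7.5, 40 mM KCl, 5 mM MgCl₂, BSA, 0.5 mM ATP, 1 mM DTT. Inhibitor range 0.1–40 µM. AMC fluorescence monitored 1 h at 37 °C. IC₅₀ from inhibition curves; n = 3.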

The target of assay [2] is T1, Proteasome Macropain subunit MB1. Nature of the assay: Inhibition of chymotrypsin-like activity of human 20S proteasome using Suc-LLVY-MCA as substrate measured for 1 hr by fluorescence assay. A digest of the protocol: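 Purified human 20S proteasome with 50 µM fluorogenic substrate in 25 mM HEPES pH 8.0, 0.5 mM EDTA, 0.03% SDS. Inhibitor range 0.1–10 µM, with the table footnote giving 0.5–8 µM. IC₅₀ from inhibition curves; n = 3.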

Assay [3] relates to RPMI-8226. Nature of the assay: Cytotoxicity against human RPMI8226 cells after 24 to 48 hrs by CellTiter-Glo assay. The class given is functional. The procedure, abridged:
(§1)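 RPMI8226 or KMS-11 cells seeded in triplicate wells at 5 × 10² cells/well and exposed to 0.1–10 µM compound (DMSO) for 24 or 48 h. Survival read as cellular ATP level; Cyt₅₀ derived from concentration–survival curves.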
A general note: ATP-based viability assays read luminescence as a measure of living cells.

Assay [4] has as its system KMS-11. As to the kind of experiment: Cytotoxicity against human KMS11 cells after 24 to 48 hrs by CellTiter-Glo assay. The class given is functional. The procedure, abridged: as §1
Assay [5] deals with RPMI-8226. As to the kind of experiment: Cytotoxicity against human RPMI8226 cells assessed as reduction in cell viability at 10 uM after 2 to 48 hrs by CellTiter-Glo assay. The class given is functional, cell-based. A digest of the protocol: (§2)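 Cells cultured with each compound at 10 µM, with viability followed over time by ATP assay. Mock-treated cells define 100%; values are means of three independent experiments.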

Assay [6] deals with T1, Proteasome Macropain subunit MB1. As to the kind of experiment: Inhibition of chymotrypsin-like activity of human 26S proteasome using Z-LLE-MCA as substrate measured for 1 hr in presence of ATPgammaS by fluorescence assay.
The target is the same in assay [7]. Nature of the assay: Inhibition of chymotrypsin-like activity of 26S proteasome in human RPMI8226 cells using […] as substrate after 24 to 48 hrs by luminescence-based assay. In kind it is cell-based. A digest of the protocol: (§3)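 Intracellular proteasome assay. Cells seeded in triplicate at 5 × 10³ cells/well and incubated 24 or 48 h with 0.1–10 µM inhibitor, 0.5% final DMSO. Proteasome-Glo reagent with aminoluciferin-linked peptide substrates lyses the cells; luminescence read after 15 min. IC₅₀ taken from inhibition curves.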

Assay [8] concerns KMS-11. As to the kind of experiment: Cytotoxicity against human KMS11 cells at 10 uM by CellTiter-Glo assay. The class given is functional, cell-based. Particulars: TDE = time-dependent effect. A digest of the protocol: as §2
For assay [9], the target named is T1, Proteasome Macropain subunit MB1. As to the kind of experiment: Inhibition of chymotrypsin-like activity of 26S proteasome in human KMS11 cells using […] as substrate after 24 to 48 hrs by luminescence-based assay. In kind it is cell-based. The procedure, abridged:
as §3

Calls of active or inactive are those of the source. The calls are words filed in the database; no cut-off is given here. Peptide text beside a SMILES is read from it. * marks the point of attachment. X1 = CCC(=C(c1ccc(OCCN2CCCCCC2)cc1)c1ccc(OCCN2CCCCCC2)cc1)c1cccc(C(=O)*)c1

Turning to `CCC(=C(c1ccc(OCCN2CCCCCC2)cc1)c1ccc(OCCN2CCCCCC2)cc1)c1cccc(CNC(=O)CN[C@@H](CCCNC(=N)N)C(=O)N[C@@H](CCCNC(=N)N)C(=O)N[C@@H](CCCNC(=N)N)C(=O)N[C@@H](CCCNC(=N)N)C(=O)NC(C)=O)c1`, the IC50 in [1] is over 40 µM; in [2], over 8 µM.

For `CCC(=C(c1ccc(OCCN2CCCCCC2)cc1)c1ccc(OCCN2CCCCCC2)cc1)c1cccc(C(=O)NCC(=O)N[C@@H](CCCNC(=N)N)C(=O)N[C@@H](CCCNC(=N)N)C(=O)N[C@@H](CCCNC(=N)N)C(=O)N[C@@H](CCCNC(=N)N)C(N)=O)c1` (X1-GRRRR-NH2), the values for the IC50 in [1] and in assay [2] were over 40 µM and over 8 µM, respectively.

Take `CCC(=C(c1ccc(OCCN2CCCCCC2)cc1)c1ccc(OCCN2CCCCCC2)cc1)c1cccc(C(=O)NCC(=O)N[C@@H](CC(C)C)C(=O)N[C@@H](CC(C)C)C(=O)N[C@@H](CC(C)C)C(=O)NCC(=O)NCC(=O)NCC(=O)NCC(N)=O)c1` (X1-GLLLGGGG-NH2): the results for the half-maximal inhibitory concentration (IC50) in [1] and in assay [2] were 5 µM and 1.1 µM, respectively.

For `CCC(=C(c1ccc(OCCN2CCCCCC2)cc1)c1ccc(OCCN2CCCCCC2)cc1)c1cccc(C(=O)NCC(=O)N[C@@H](CCCNC(=N)N)C(=O)N[C@@H](CCCNC(=N)N)C(=O)N[C@@H](CCCNC(=N)N)C(=O)N[C@@H](CCCNC(=N)N)C(=O)N[C@@H](CCCNC(=N)N)C(=O)N[C@@H](CCCNC(=N)N)C(=O)N[C@@H](CCCNC(=N)N)C(=O)N[C@@H](CCCNC(=N)N)C(N)=O)c1`, the figures for the half-maximal cytotoxic concentration (CC50) with RPMI-8226 [3] and in the assay on KMS-11 [4] were 4.3 µM and 7.2 µM, respectively. Further, the outcome in the assay on RPMI-8226 [5] was Active. Moreover, the IC50 in assay [6] is 2.4 µM; in assay [7], 5.7 µM; in assay [1] it was 5.5 µM; in assay [2], over 50 µM; in assay [9], 6.3 µM. The Activity result in the assay with KMS-11 [8] was “Tde”.

As for `N=C(N)NCCC[C@H](NC(=O)[C@H](CCCNC(=N)N)NC(=O)[C@H](CCCNC(=N)N)NC(=O)[C@H](CCCNC(=N)N)NC(=O)[C@H](CCCNC(=N)N)NC(=O)[C@H](CCCNC(=N)N)NC(=O)[C@H](CCCNC(=N)N)NC(=O)[C@H](CCCNC(=N)N)NC(=O)CN)C(N)=O`, the IC50 in assay [1] was over 40 µM; in assay [2], over 8 µM.

On to Ac-RRRRRRRRG-OH, for which the values for the IC50 in assay [1] and in assay [2] were over 40 µM and over 8 µM, respectively.

Consider `CCC(=C(c1ccc(OCCN2CCCCCC2)cc1)c1ccc(OCCN2CCCCCC2)cc1)c1cccc(C(=O)NCC(=O)N[C@@H](CC(C)C)C(=O)N[C@@H](CC(C)C)C(=O)N[C@@H](CCC(=O)O)C(N)=O)c1`, for which the results for the IC50 in assay [1] and in [2] were 24 µM and 6.1 µM, respectively.

Consider `CCC(=C(c1ccc(OCCN2CCCCCC2)cc1)c1ccc(OCCN2CCCCCC2)cc1)c1cccc(C(=O)NCC(=O)N[C@@H](CCCNC(=N)N)C(=O)N[C@@H](CCCNC(=N)N)C(=O)N[C@@H](CCCNC(=N)N)C(=O)N[C@@H](CCCNC(=N)N)C(=O)N[C@@H](CCCNC(=N)N)C(=O)N[C@@H](CCCNC(=N)N)C(N)=O)c1`, for which the IC50 was over 40 µM in assay [1] and over 8 µM in assay [2].

In the case of `CCC(=C(c1ccc(OCCN2CCCCCC2)cc1)c1ccc(OCCN2CCCCCC2)cc1)c1cccc(CNC(=O)CN[C@@H](CCCNC(=N)N)C(=O)N[C@@H](CCCNC(=N)N)C(=O)N[C@@H](CCCNC(=N)N)C(=O)N[C@@H](CCCNC(=N)N)C(=O)N[C@@H](CCCNC(=N)N)C(=O)N[C@@H](CCCNC(=N)N)C(=O)NC(C)=O)c1`, the IC50 in assay [1] was over 40 µM; in [2] it was over 8 µM.

`CCC(=C(c1ccc(OCCN2CCCCCC2)cc1)c1ccc(OCCN2CCCCCC2)cc1)c1ccccc1`: in the assay on RPMI-8226 [3], it took 3.6 µM to reach half-maximal cytotoxicity (CC50). Moreover, the outcome in the assay on RPMI-8226 [5] was Active. The IC50 in assay [7] is 11 µM; in assay [1], over 100 µM; in assay [2], 1.02 µM. In addition, the Activity result with KMS-11 [8] was “Tde”.

Consider `CC[C@]1(O)C[C@@H]2CN(CCc3c([nH]c4ccccc34)[C@@](C(=O)OC)(c3cc4c(cc3OC)N(C)[C@H]3[C@@](O)(C(=O)OC)[C@H](OC(C)=O)[C@]5(CC)C=CCN6CC[C@]43[C@@H]65)C2)C1` [VINBLASTINE], for which the figures for the 50% inhibitory concentration (IC50) in [1] and in assay [2] were over 40 µM and 4.58 µM, respectively.

On to `CCC(=C(c1ccc(OCCN2CCCCCC2)cc1)c1ccc(OCCN2CCCCCC2)cc1)c1cccc(CNC(=O)CN[C@@H](CC(C)C)C(=O)N[C@@H](CC(C)C)C(=O)N[C@H](C(=O)N[C@@H](Cc2ccc(O)cc2)C(=O)NC(C)=O)C(C)C)c1`, for which the IC50 is over 40 µM in assay [1] and 0.37 µM in assay [2].

Take `CCC(=C(c1ccc(OCCN2CCCCCC2)cc1)c1ccc(OCCN2CCCCCC2)cc1)c1cccc(C(=O)NCC(=O)N[C@@H](CCCNC(=N)N)C(=O)N[C@@H](CCCNC(=N)N)C(=O)N[C@@H](CCCNC(=N)N)C(=O)N[C@@H](CCCNC(=N)N)C(=O)N[C@@H](CCCNC(=N)N)C(=O)N[C@@H](CCCNC(=N)N)C(=O)N[C@@H](CCCNC(=N)N)C(=O)N[C@@H](CCCNC(=N)N)C(=O)NC(C)=O)c1`: the CC50 in the assay with RPMI-8226 [3] is 2.7 µM; in the assay with KMS-11 [4] it was 4.5 µM. The outcome with RPMI-8226 [5] was Active. Also, the IC50 in assay [6] is 6 µM; in assay [7] it was 2.1 µM; in assay [1], 9.4 µM; in [2] it was over 40 µM; in assay [9], 2.1 µM. Besides, the Activity result with KMS-11 [8] was “Tde”.

On to `CCC(=C(c1ccc(OCCN2CCCCCC2)cc1)c1ccc(OCCN2CCCCCC2)cc1)c1cccc(C(=O)NCC(=O)N[C@@H](CC(C)C)C(=O)N[C@@H](CC(C)C)C(=O)N[C@H](C(=O)N[C@@H](Cc2ccc(O)cc2)C(N)=O)C(C)C)c1` (X1-GLLVY-NH2), for which the 50% inhibitory concentration (IC50) in assay [1] was determined as 26 µM; in assay [2], 0.89 µM.

As to `CCC(=C(c1ccc(OCCN2CCCCCC2)cc1)c1ccc(OCCN2CCCCCC2)cc1)c1cccc(C(=O)NCC(=O)N[C@@H](CC(C)C)C(=O)N[C@@H](CC(C)C)C(=O)N[C@H](C(=O)N[C@@H](Cc2ccc(O)cc2)C(=O)NCC(=O)NCC(N)=O)C(C)C)c1` (X1-GLLVYGG-NH2), the 50% inhibitory concentration (IC50) in assay [1] stood at 9.1 µM; in assay [2] it was 0.89 µM.
